Columns and labels:
PKG Iβ = PKG Iβ kinase activation assay; format: biochemical; details: Ni-IMAC-purified PKG Iβ, over basal activity (Figure S1B)
KCa1.1 channel = KCa1.1 channel open probability; format: biochemical, rat; details: 500 nM Ca2+
Summary of the method: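 Inside-out patches excised from enzymatically dispersed cerebral artery smooth muscle cells. Bath (cytosolic face), mM: 140 KCl, 2 MgCl2, 0.1 Mg-ATP, 10 HEPES pH 7.3, 3 EGTA, CaCl2 to 500 nM. Pipette, mM: 120 NaCl, 20 KCl, 2 MgCl2, 1 CaCl2, 10 HEPES pH 7.4. […] NPo normalised to control patches; mean ± SEM.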

[1] = system: endothelium-denuded posterior cerebral arteries; format: cell-based, rat; details: paxilline 1 µM; endothelium-denuded control PCAs without S1.5
[2] = system: posterior cerebral arteries with intact endothelium; format: cell-based, rat; details: control PCAs with intact endothelium, without S1.5
PKG Iα = target: T1, PKG Iα (Bos taurus, UniProt P00516); assay: PKG Iα kinase activation, γ32P-ATP incorporation assay with W15 substrate; format: biochemical; details: for activation of PKG Iα (in words): absence of cGMP, 15 min pre-incubation at 30°C
T1 sequence (P00516 1-671): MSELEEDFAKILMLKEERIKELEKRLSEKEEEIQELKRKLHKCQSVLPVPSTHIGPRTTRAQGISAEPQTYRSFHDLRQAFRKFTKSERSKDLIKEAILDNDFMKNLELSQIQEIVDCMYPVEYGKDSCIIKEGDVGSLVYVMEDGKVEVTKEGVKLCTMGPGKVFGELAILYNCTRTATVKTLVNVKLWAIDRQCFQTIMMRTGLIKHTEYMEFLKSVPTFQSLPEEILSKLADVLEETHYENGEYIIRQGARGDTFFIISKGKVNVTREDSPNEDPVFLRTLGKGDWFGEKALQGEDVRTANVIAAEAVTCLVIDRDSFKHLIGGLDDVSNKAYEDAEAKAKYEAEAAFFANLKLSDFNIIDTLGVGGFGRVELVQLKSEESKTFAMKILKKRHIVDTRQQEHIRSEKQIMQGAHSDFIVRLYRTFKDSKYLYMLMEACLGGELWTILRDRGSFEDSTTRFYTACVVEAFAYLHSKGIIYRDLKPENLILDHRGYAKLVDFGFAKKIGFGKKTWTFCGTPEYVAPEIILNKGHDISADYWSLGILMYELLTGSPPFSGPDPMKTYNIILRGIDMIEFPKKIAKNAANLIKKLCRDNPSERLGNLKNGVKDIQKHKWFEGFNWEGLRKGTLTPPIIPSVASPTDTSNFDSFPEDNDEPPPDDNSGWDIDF

[3] = Secondary structure by circular dichroism spectroscopy; format: physicochemical; details: 10 µM peptide in 10 mM PBS pH=7.4, 22°C, 260 to 190 nm
Summary of the method: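 CD spectra at 22°C in a 2 mm cuvette, with 10 µM peptide in 10 mM PBS pH 7.4. Scanned 260–190 nm at 0.5 nm intervals with 2 s integration and 100 nm/min. Ten accumulations were averaged per peptide, and output was given as mean residue ellipticity (mdeg × cm2/dmol × residue).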

[4] = target: cGMP-dependent protein kinase Iα (UniProt P00516)
[5] = target: cGMP-dependent protein kinase Iα (UniProt P00516); remark: listed apart in the source

Nc1nc2c(ncn2[C@@H]2O[C@@H]3COP(=O)(O)O[C@H]3[C@H]2O)c(=O)[nH]1 [cGMP, cyclic guanosine-3’,5’-monophosphate]
increase in activity under saturating quantities of cGMP (PKG Iβ): 15 fold
change in KCa1.1 open probability (NPo) (KCa1.1 channel; 50 nM cGMP with recombinant PKG Iα in bath solution): no significant change
increase of KCa1.1 NPo above the control (KCa1.1 channel; 5 µM cGMP (saturating) with PKG Iα, p<0.002): eight

CC(C)(O)[C@H]1O[C@H]2CC[C@@]3(C)[C@@](O)(CC[C@H]4Cc5c([nH]c6ccccc56)[C@@]43C)C2=CC1=O [paxilline]
additional constriction on paxilline in control arteries [1]: 5%
paxilline-induced constriction in control arteries [2]: 4%

Ac-AEAKAKYEAEAAFFANLKLSD-NH2 [S1.11]
activation of PKG Iα (in words) (PKG Iα): complete loss of activity

Ac-ALKSENYADKVEFKDAKYEASALANEFADA-NH2 [S1.7]
activation of PKG Iα (in words) (PKG Iα): did not activate the kinase
helicity (secondary structure by CD) [3]: found to not be helical

Ac-DAEAKAKYEAEAAFFANLKLSD-NH2 [S1.10]
EC50 (PKG Iα): 45 ± 4 µM

Ac-DVSNKAYEDAEAKAKYEAEAA-NH2 [S1.3]
activation of PKG Iα (in words) (PKG Iα): completely abolished kinase activity
helicity (secondary structure by CD) [3]: helicity was compromised but not completely lost

Ac-DVSNKAYEDAEAKAKYEAEAAAAANLKLSD-NH2 [S1.6]
activation of PKG Iα (in words) (PKG Iα): equivalent to removal of the entire knob
helicity (secondary structure by CD) [3]: increased degree of helicity

Ac-DVSNKAYEDAEAKAKYEAEAAFFANLK-NH2 [S1.2]
EC50 (PKG Iα): 35 ± 4 µM

Ac-DVSNKAYEDAEAKAKYEAEAAFFANLKLSD-NH2 [S1.1]
EC50 (PKG Iα): 35 ± 4 µM
activation of PKG Iα (in words) (PKG Iα): robust and cooperative activation
effect on KM for the substrate peptide W15 (PKG Iα; control experiment (Figure S4)): did not affect the KM
increase of KCa1.1 channel activity (NPo) versus control (KCa1.1 channel; 100 µM peptide pre-incubated with PKG Iα, +10mV, p<0.05): 6 fold

Ac-EDAEAKAKYEAEAAFFANLKLSD-NH2 [S1.9]
EC50 (PKG Iα): 43 ± 5 µM

Ac-NKAYEDAEAKAKYEAEAAFFANLKLSD-NH2 [S1.4]
EC50 (PKG Iα): 12 ± 1 µM

Ac-NKAYEDAEAKAKYEAEAAFFANLKLSD-NH2 [S1.4]
maximal velocity of PKG Iα kinase activity with the peptide [4]: 80%

Ac-DVSNKAYEDAEAKAKYEAEAAFFANLK-NH2 [S1.2]
maximal efficacy of activation of PKG Iα kinase activity [5]: 60 % of maximum
